“And” between values parts separate entries of the source, which are not always exact repeats. Equal values may be shown once. “Also recorded” adds a separate entry of the source.
Legend:
Acute toxicity [1] = format: in vivo, mice; conditions: male, CD-1, mouse, in vivo, po
male CD-1 mice = assay: Acute toxicity; format: in vivo; conditions: male CD-1 mice
Acute toxicity [2] = format: in vivo, mice; conditions: male, Nude, mouse, in vivo, ip
male Nude mice = assay: Acute toxicity; format: in vivo; conditions: male nude mice
[3] = Oral pharmacokinetics and bioavailability in rats; format: in vivo; conditions: for bioavailability: both; for AUC(0-t): AUClast; for Vd/F: Vz/F; for AUC(0-inf): AUCinf; for half-life: T1/2, male rats
Procedure, shortened: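 Sprague Dawley rats (8–12 wk, 3/sex/group, catheterised jugular vein) got one oral gavage dose of 10 or 50 mg/kg. Dose was a solution in cremophor:ethanol:saline (1:1:8), pH 4.0, at 10 ml/kg. EDTA plasma was collected at 5, 15, 30 min, 1, 2, 4, 6 and 24 h, precipitated with acetonitrile, and quantified by LC-MS/MS against abiraterone internal standard. Noncompartmental parameters; bioavailability from oral AUClast versus IV.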

[4] = female rats, 10 mg/kg PO, GeoMean
[5] = female rats, 10 mg/kg PO, individual rat, listed as VNPP433-3β, 10 mg/kg
[6] = female rats, 50 mg/kg PO, individual rat, listed as VNPP433-3β, 50 mg/kg
[7] = female, Sprague Dawley, rat, plasma, po, 10 mg/kg, female rats, 10 mg/kg PO, GeoMean
[8] = female, Sprague Dawley, rat, plasma, po, 10 mg/kg, female rats, 10 mg/kg PO, individual rat
[9] = male rats, 10 mg/kg PO, GeoMean
[10] = male rats, 10 mg/kg PO, individual rat, listed as VNPP433-3β, 10 mg/kg
[11] = male rats, 50 mg/kg PO, GeoMean
[12] = male rats, 50 mg/kg PO, individual rat, listed as VNPP433-3β, 50 mg/kg
[13] = male, Sprague Dawley, rat, plasma, po, 10 mg/kg, male rats, 10 mg/kg PO, GeoMean
[14] = male, Sprague Dawley, rat, plasma, po, 10 mg/kg, male rats, 10 mg/kg PO, individual rat

## C[C@]12CC[C@H](n3ccnc3)CC1=CC[C@@H]1[C@@H]2CC[C@]2(C)C(n3cnc4ccccc43)=CC[C@@H]12 [Compound 2, 3β-(1H-imidazole-1-yl)-17-(1H-benzimidazole-1-yl)-androsta-5,16-diene]
Acute toxicity [1]
  NOAEL at 72 h: > 300 mg/kg
Male CD-1 mice; 100 mg/kg PO, observed 72 hrs
  Tolerability and mortality: well tolerated, and no mortality was observed
Male CD-1 mice; 1000 mg/kg PO, 3 mice, 1000 mg/kg
  Mortality: two mice died on days 2 and the third mice died on day 3; also recorded: Two mice were in a moribund stage and found dead 36 hrs. post dose, the third mice died 72 hrs. post dose
Male CD-1 mice; 1000 mg/kg PO, after 24 hrs
  Clinical signs: piloerection, apathy (inactive) and hypothermia
Male CD-1 mice; all three dose groups (100, 300, 1000 mg/kg PO), postmortem
  Gross necropsy, organ toxicity: no evident organ toxicity
Male CD-1 mice; low (100 mg/kg) and medium (300 mg/kg) dose PO, after 72 hrs
  Signs of toxicity at necropsy: no signs of toxicity were observed
Acute toxicity [2]
  MTD at 2 weeks: 50 mg/kg
Male Nude mice; 100 mg/kg single intraperitoneal dose, 3 mice, 100 mg/kg
  Mortality: one mouse died in the 100 mg/kg group
Male Nude mice; 25 and 50 mg/kg single intraperitoneal dose, two weeks
  Signs of toxicity: did not exhibit any signs of toxicity
[3]; Sprague Dawley, rat, plasma, oral
  bioavailability: 32 to 47%
[3]; Sprague Dawley, rat, plasma, po, 10 mg/kg
  bioavailability: 32 to 34%
[3]; [4]
  AUC% Extrap: 81.9%
  Cmax/D: 59.4 ng/mL/mg/kg
[3]; [5]
  AUC% Extrap: 76.9% and 88.6% and 80.8%
  AUClast: 484 µg·min/mL and 785 µg·min/mL
  Cmax: 408 ng/mL and 681 ng/mL
  Cmax/D: 75.5 ng/mL/mg/kg and 40.8 ng/mL/mg/kg and 68.1 ng/mL/mg/kg
[3]; female rats, 50 mg/kg PO, GeoMean
  Cmax/D: 90.0 ng/mL/mg/kg
[3]; [6]
  AUClast: 5560 µg·min/mL and 4300 µg·min/mL
  Cmax: 4820 ng/mL and 4320 ng/mL
  Cmax/D: 87.6 ng/mL/mg/kg and 96.4 ng/mL/mg/kg and 86.4 ng/mL/mg/kg
[3]; [7]
  AUC(0-t): 11600 ng·h/mL
  Vd/F: 16.3 L/kg
[3]; [8]
  AUC(0-t): 14900 ng·h/mL
  Vd/F: 12.7 L/kg
[3]; female, Sprague Dawley, rat, plasma, po, 10 mg/kg, CL/F, female rats, 10 mg/kg PO, GeoMean
  CL/F: 2.46 mL/min/kg
[3]; female, Sprague Dawley, rat, plasma, po, 10 mg/kg, CL/F, female rats, 10 mg/kg PO, individual rat
  CL/F: 2.58 mL/min/kg
[3]; female, Sprague Dawley, rat, plasma, po, 10 mg/kg, Cmax, female rats, 10 mg/kg PO, GeoMean
  Cmax: 594 ng/mL
[3]; female, Sprague Dawley, rat, plasma, po, 10 mg/kg, Cmax, female rats, 10 mg/kg PO, individual rat
  Cmax: 755 ng/mL
[3]; female, Sprague Dawley, rat, plasma, po, 10 mg/kg, Tmax, female rats, 10 mg/kg PO, GeoMean
  Tmax: 6 h
[3]; female, Sprague Dawley, rat, plasma, po, 10 mg/kg, Tmax, female rats, 10 mg/kg PO, individual rat
  Tmax: 6 h
[3]; female, Sprague Dawley, rat, plasma, po, 50 mg/kg, female rats, 50 mg/kg PO, GeoMean
  AUC(0-t): 80000 ng·h/mL
[3]; female, Sprague Dawley, rat, plasma, po, 50 mg/kg, female rats, 50 mg/kg PO, individual rat
  AUC(0-t): 76800 ng·h/mL
[3]; female, Sprague Dawley, rat, plasma, po, 50 mg/kg, Cmax, female rats, 50 mg/kg PO, GeoMean
  Cmax: 4500 ng/mL
[3]; female, Sprague Dawley, rat, plasma, po, 50 mg/kg, Cmax, female rats, 50 mg/kg PO, individual rat
  Cmax: 4380 ng/mL
[3]; female, Sprague Dawley, rat, plasma, po, 50 mg/kg, Tmax, female rats, 50 mg/kg PO, GeoMean
  Tmax: 24 h
[3]; female, Sprague Dawley, rat, plasma, po, 50 mg/kg, Tmax, female rats, 50 mg/kg PO, individual rat
  Tmax: 23.3 h
[3]; [9]
  AUC% Extrap: 16.5%
  Cmax/D: 61.3 ng/mL/mg/kg
[3]; [10]
  AUC% Extrap: 24.4% and 9.55% and 19.3%
  AUCinf: 364 µg·min/mL and 715 µg·min/mL
  AUClast: 329 µg·min/mL and 577 µg·min/mL
  CL/F: 27.5 mL/min/kg and 14.0 mL/min/kg
  Cmax: 460 ng/mL and 715 ng/mL
  Cmax/D: 70.2 ng/mL/mg/kg and 46.0 ng/mL/mg/kg and 71.5 ng/mL/mg/kg
  T1/2: 6.3 h and 9.0 h
  Vz/F: 15.0 L/kg and 10.9 L/kg
[3]; [11]
  AUC% Extrap: 79.5%
  Cmax/D: 54.5 ng/mL/mg/kg
[3]; male rats, 50 mg/kg PO, individual rat
  Tmax: 6 h
[3]; [12]
  AUC% Extrap: 94.3% and 66.9%
  AUClast: 4460 µg·min/mL and 3600 µg·min/mL
  Cmax: 3430 ng/mL and 3160 ng/mL
  Cmax/D: 37.4 ng/mL/mg/kg and 68.6 ng/mL/mg/kg and 63.2 ng/mL/mg/kg
  Tmax: 6 h
[3]; male rats, PO
  Time of peak of PO concentration-time profiles: 6 h
[3]; [13]
  AUC(0-inf): 9380 ng·h/mL
  AUC(0-t): 7700 ng·h/mL
  Vd/F: 12.6 L/kg
[3]; [14]
  AUC(0-inf): 11400 ng·h/mL
  AUC(0-t): 8650 ng·h/mL
[3]; male, Sprague Dawley, rat, plasma, po, 10 mg/kg, CL/F, male rats, 10 mg/kg PO, GeoMean
  CL/F: 17.8 mL/min/kg
[3]; male, Sprague Dawley, rat, plasma, po, 10 mg/kg, CL/F, male rats, 10 mg/kg PO, individual rat
  CL/F: 14.6 mL/min/kg
[3]; male, Sprague Dawley, rat, plasma, po, 10 mg/kg, Cmax, male rats, 10 mg/kg PO, GeoMean
  Cmax: 613 ng/mL
[3]; male, Sprague Dawley, rat, plasma, po, 10 mg/kg, Cmax, male rats, 10 mg/kg PO, individual rat
  Cmax: 702 ng/mL
[3]; male, Sprague Dawley, rat, plasma, po, 10 mg/kg, 10 mg/kg PO, GeoMean
  half-life: 8.22 h
[3]; male, Sprague Dawley, rat, plasma, po, 10 mg/kg, 10 mg/kg PO, individual rat
  half-life: 9.8 h
[3]; male, Sprague Dawley, rat, plasma, po, 10 mg/kg, Tmax, male rats, 10 mg/kg PO, GeoMean
  Tmax: 6 h
[3]; male, Sprague Dawley, rat, plasma, po, 10 mg/kg, Tmax, male rats, 10 mg/kg PO, individual rat
  Tmax: 6 h

Reference: paper PMC9998351 (Steroids, 2023)
